Experimental data: ChEMBL document CHEMBL5303300, “EUbOPEN Chemogenomics Library - Multiplex” (2023)
Values joined by “and” are separate entries in the source; they are usually repeats but may differ in a detail not shown here. Identical values can stand only once.

Assays:
Assay type in all cases: toxicity, cell-based
[1] = test system: U2OS; test: Multiplex assay against U2OS; settings: human, number of replicates 2
Outline: (§1)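 Live cells were stained at seeding with Hoechst33342, BioTracker Green Microtubule Cytoskeleton Dye, MitoTracker Red and Annexin V Alexa Fluor 680, then imaged on a CQ1 microscope at 37°C and 5% CO2 after compound addition. CellPathfinder machine-learning gating split cells into Hoechst high-intensity objects or normal cells. Normal cells were split into healthy, pyknosed or fragmented nuclei, and pyknosed cells into mitotic or apoptotic. Tubulin, mitochondrial-mass and membrane-permeability phenotypes are per cents of healthy-nucleus cells.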

[2] = test system: Fibroblast; test: Multiplex assay against human fibroblast; settings: number of replicates 2; outline: as §1
[3] = test system: HEK-293T; test: Multiplex assay against HEK293T; settings: human, number of replicates 2; outline: as §1
[4] = 12 h, 1 µM, compound concentration 1 uM
[5] = 12 h, 10 µM, compound concentration 10 uM
[6] = 24 h, 1 µM, compound concentration 1 uM
[7] = 24 h, 10 µM, compound concentration 10 uM
[8] = 48 h, 1 µM, compound concentration 1 uM
[9] = 48 h, 10 µM, compound concentration 10 uM

Structure (SMILES): Fc1cccc(-n2cnc3c(NCc4nc5ccc(F)c(F)c5[nH]4)nc(N4CCOCC4)nc32)c1
- Population Fragmented Nuclei (%) [1, 4]: 13%
- Population Healthy Nuclei (%) [1, 4]: 59% and 53%
- Population Hoechst High Intensity Objects (%) [1, 4]: 0%
- Population Membrane Permeable-Phenotype (%) [1, 4]: 2% and 5%
- Population Mitochondria Different-Phenotype (%) [1, 4]: 5% and 0%
- Population Normal (%) [1, 4]: 99% and 100%
- Population Pyknosed Nuclei (%) [1, 4]: 27% and 32%
- Population Tubulin-Different-Phenotype (%) [1, 4]: 68% and 31%
- Population Apoptotic (%) [1, 5]: 86% and 90%
- Population Hoechst High Intensity Objects (%) [1, 5]: 0%
- Population Membrane Permeable-Phenotype (%) [1, 5]: 33% and 45%
- Population Mitochondria Different-Phenotype (%) [1, 5]: 33% and 52%
- Population Mitotic Cells (%) [1, 5]: 13% and 9%
- Population Normal (%) [1, 5]: 100% and 99%
- Population Pyknosed Nuclei (%) [1, 5]: 41% and 57%
- Population Tubulin-Different-Phenotype (%) [1, 5]: 100% and 78%
- Population Apoptotic (%) [1, 6]: 63% and 97%
- Population Fragmented Nuclei (%) [1, 6]: 8% and 19%
- Population Healthy Nuclei (%) [1, 6]: 14% and 15%
- Population Hoechst High Intensity Objects (%) [1, 6]: 5% and 3%
- Population Membrane Permeable-Phenotype (%) [1, 6]: 12% and 28%
- Population Mitochondria Different-Phenotype (%) [1, 6]: 12% and 23%
- Population Normal (%) [1, 6]: 95% and 96%
- Population Pyknosed Nuclei (%) [1, 6]: 77% and 64%
- Population Tubulin-Different-Phenotype (%) [1, 6]: 37% and 73%
- Population Apoptotic (%) [1, 7]: 90% and 94%
- Population Hoechst High Intensity Objects (%) [1, 7]: 0% and 1%
- Population Mitochondria Different-Phenotype (%) [1, 7]: 100% and 69%
- Population Mitotic Cells (%) [1, 7]: 9% and 5%
- Population Normal (%) [1, 7]: 100% and 98%
- Population Pyknosed Nuclei (%) [1, 7]: 55% and 76%
- Population Tubulin-Different-Phenotype (%) [1, 7]: 100% and 65%
- Population Apoptotic (%) [1, 8]: 87% and 100%
- Population Fragmented Nuclei (%) [1, 8]: 8% and 21%
- Population Healthy Nuclei (%) [1, 8]: 2% and 8%
- Population Hoechst High Intensity Objects (%) [1, 8]: 6%
- Population Membrane Permeable-Phenotype (%) [1, 8]: 100% and 42%
- Population Mitotic Cells (%) [1, 8]: 12% and 0%
- Population Normal (%) [1, 8]: 93%
- Population Pyknosed Nuclei (%) [1, 8]: 89% and 70%
- Population Tubulin-Different-Phenotype (%) [1, 8]: 100% and 94%
- Population Apoptotic (%) [1, 9]: 100% and 99%
- Population Healthy Nuclei (%) [1, 9]: 4% and 10%
- Population Hoechst High Intensity Objects (%) [1, 9]: 0%
- Population Membrane Permeable-Phenotype (%) [1, 9]: 100% and 60%
- Population Mitochondria Different-Phenotype (%) [1, 9]: 50% and 93%
- Population Mitotic Cells (%) [1, 9]: 0%
- Population Normal (%) [1, 9]: 100%
- Population Pyknosed Nuclei (%) [1, 9]: 46% and 81%
- Population Tubulin-Different-Phenotype (%) [1, 9]: 100% and 73%
- Population Apoptotic (%) [2, 4]: 46% and 50%
- Population Fragmented Nuclei (%) [2, 4]: 8% and 5%
- Population Healthy Nuclei (%) [2, 4]: 78% and 65%
- Population Hoechst High Intensity Objects (%) [2, 4]: 0%
- Population Membrane Permeable-Phenotype (%) [2, 4]: 5% and 4%
- Population Mitochondria Different-Phenotype (%) [2, 4]: 0%
- Population Mitotic Cells (%) [2, 4]: 53% and 49%
- Population Normal (%) [2, 4]: 99% and 100%
- Population Pyknosed Nuclei (%) [2, 4]: 12% and 28%
- Population Tubulin-Different-Phenotype (%) [2, 4]: 21% and 15%
- Total Cell Count [2, 4]: 211 and 198
- Population Apoptotic (%) [2, 5]: 55% and 40%
- Population Fragmented Nuclei (%) [2, 5]: 6% and 10%
- Population Healthy Nuclei (%) [2, 5]: 63% and 68%
- Population Hoechst High Intensity Objects (%) [2, 5]: 0%
- Population Membrane Permeable-Phenotype (%) [2, 5]: 6% and 8%
- Population Mitochondria Different-Phenotype (%) [2, 5]: 21% and 11%
- Population Mitotic Cells (%) [2, 5]: 44% and 60%
- Population Normal (%) [2, 5]: 99% and 100%
- Population Pyknosed Nuclei (%) [2, 5]: 29% and 21%
- Population Tubulin-Different-Phenotype (%) [2, 5]: 72% and 75%
- Total Cell Count [2, 5]: 152 and 213
- Population Apoptotic (%) [2, 6]: 85% and 72%
- Population Fragmented Nuclei (%) [2, 6]: 12% and 10%
- Population Healthy Nuclei (%) [2, 6]: 44% and 66%
- Population Hoechst High Intensity Objects (%) [2, 6]: 0%
- Population Membrane Permeable-Phenotype (%) [2, 6]: 13% and 5%
- Population Mitochondria Different-Phenotype (%) [2, 6]: 0%
- Population Mitotic Cells (%) [2, 6]: 14% and 27%
- Population Normal (%) [2, 6]: 100% and 99%
- Population Pyknosed Nuclei (%) [2, 6]: 42% and 22%
- Population Tubulin-Different-Phenotype (%) [2, 6]: 25% and 36%
- Total Cell Count [2, 6]: 197 and 196
- Population Apoptotic (%) [2, 7]: 44% and 42%
- Population Hoechst High Intensity Objects (%) [2, 7]: 0%
- Population Mitochondria Different-Phenotype (%) [2, 7]: 57% and 31%
- Population Mitotic Cells (%) [2, 7]: 55% and 57%
- Population Normal (%) [2, 7]: 100% and 99%
- Population Pyknosed Nuclei (%) [2, 7]: 27% and 17%
- Population Tubulin-Different-Phenotype (%) [2, 7]: 100% and 74%
- Population Apoptotic (%) [2, 8]: 85% and 90%
- Population Fragmented Nuclei (%) [2, 8]: 12% and 10%
- Population Healthy Nuclei (%) [2, 8]: 21% and 20%
- Population Hoechst High Intensity Objects (%) [2, 8]: 2% and 0%
- Population Membrane Permeable-Phenotype (%) [2, 8]: 13% and 17%
- Population Mitochondria Different-Phenotype (%) [2, 8]: 2%
- Population Mitotic Cells (%) [2, 8]: 14% and 9%
- Population Normal (%) [2, 8]: 97% and 99%
- Population Pyknosed Nuclei (%) [2, 8]: 66% and 68%
- Population Tubulin-Different-Phenotype (%) [2, 8]: 47% and 28%
- Total Cell Count [2, 8]: 172 and 174
- Population Apoptotic (%) [2, 9]: 77% and 73%
- Population Fragmented Nuclei (%) [2, 9]: 11% and 14%
- Population Healthy Nuclei (%) [2, 9]: 60% and 65%
- Population Hoechst High Intensity Objects (%) [2, 9]: 0%
- Population Membrane Permeable-Phenotype (%) [2, 9]: 1% and 2%
- Population Mitochondria Different-Phenotype (%) [2, 9]: 27% and 23%
- Population Mitotic Cells (%) [2, 9]: 22% and 26%
- Population Normal (%) [2, 9]: 100%
- Population Pyknosed Nuclei (%) [2, 9]: 28% and 19%
- Population Tubulin-Different-Phenotype (%) [2, 9]: 72% and 75%
- Total Cell Count [2, 9]: 140 and 207
- Population Apoptotic (%) [3, 4]: 54% and 71%
- Population Fragmented Nuclei (%) [3, 4]: 7% and 5%
- Population Healthy Nuclei (%) [3, 4]: 81% and 64%
- Population Hoechst High Intensity Objects (%) [3, 4]: 12% and 18%
- Population Membrane Permeable-Phenotype (%) [3, 4]: 2%
- Population Mitochondria Different-Phenotype (%) [3, 4]: 61% and 54%
- Population Mitotic Cells (%) [3, 4]: 45% and 28%
- Population Normal (%) [3, 4]: 87% and 81%
- Population Pyknosed Nuclei (%) [3, 4]: 10% and 29%
- Population Tubulin-Different-Phenotype (%) [3, 4]: 86% and 80%
- Total Cell Count [3, 4]: 334 and 362
- Population Apoptotic (%) [3, 5]: 69% and 80%
- Population Fragmented Nuclei (%) [3, 5]: 1% and 4%
- Population Healthy Nuclei (%) [3, 5]: 80% and 73%
- Population Hoechst High Intensity Objects (%) [3, 5]: 6% and 11%
- Population Membrane Permeable-Phenotype (%) [3, 5]: 2% and 3%
- Population Mitochondria Different-Phenotype (%) [3, 5]: 81% and 68%
- Population Mitotic Cells (%) [3, 5]: 30% and 20%
- Population Normal (%) [3, 5]: 93% and 88%
- Population Pyknosed Nuclei (%) [3, 5]: 18% and 22%
- Population Tubulin-Different-Phenotype (%) [3, 5]: 94%
- Total Cell Count [3, 5]: 319 and 328
- Population Apoptotic (%) [3, 6]: 65% and 77%
- Population Fragmented Nuclei (%) [3, 6]: 3% and 7%
- Population Healthy Nuclei (%) [3, 6]: 83% and 57%
- Population Hoechst High Intensity Objects (%) [3, 6]: 22% and 24%
- Population Membrane Permeable-Phenotype (%) [3, 6]: 0% and 1%
- Population Mitochondria Different-Phenotype (%) [3, 6]: 75% and 72%
- Population Mitotic Cells (%) [3, 6]: 34% and 22%
- Population Normal (%) [3, 6]: 77% and 75%
- Population Pyknosed Nuclei (%) [3, 6]: 12% and 35%
- Population Tubulin-Different-Phenotype (%) [3, 6]: 88% and 80%
- Total Cell Count [3, 6]: 263 and 293
- Population Apoptotic (%) [3, 7]: 82% and 62%
- Population Fragmented Nuclei (%) [3, 7]: 3% and 2%
- Population Healthy Nuclei (%) [3, 7]: 85% and 88%
- Population Hoechst High Intensity Objects (%) [3, 7]: 13% and 15%
- Population Membrane Permeable-Phenotype (%) [3, 7]: 1% and 2%
- Population Mitochondria Different-Phenotype (%) [3, 7]: 83% and 82%
- Population Mitotic Cells (%) [3, 7]: 17% and 37%
- Population Normal (%) [3, 7]: 86% and 84%
- Population Pyknosed Nuclei (%) [3, 7]: 10% and 8%
- Population Tubulin-Different-Phenotype (%) [3, 7]: 93% and 94%
- Total Cell Count [3, 7]: 366 and 334
- Population Apoptotic (%) [3, 8]: 69% and 80%
- Population Fragmented Nuclei (%) [3, 8]: 5% and 7%
- Population Healthy Nuclei (%) [3, 8]: 82% and 60%
- Population Hoechst High Intensity Objects (%) [3, 8]: 23% and 24%
- Population Membrane Permeable-Phenotype (%) [3, 8]: 1% and 3%
- Population Mitochondria Different-Phenotype (%) [3, 8]: 84% and 70%
- Population Mitotic Cells (%) [3, 8]: 30% and 19%
- Population Normal (%) [3, 8]: 76% and 75%
- Population Pyknosed Nuclei (%) [3, 8]: 11% and 32%
- Population Tubulin-Different-Phenotype (%) [3, 8]: 88% and 73%
- Total Cell Count [3, 8]: 251 and 297
- Population Apoptotic (%) [3, 9]: 89% and 85%
- Population Fragmented Nuclei (%) [3, 9]: 4% and 5%
- Population Healthy Nuclei (%) [3, 9]: 85% and 83%
- Population Hoechst High Intensity Objects (%) [3, 9]: 13% and 16%
- Population Membrane Permeable-Phenotype (%) [3, 9]: 1% and 0%
- Population Mitochondria Different-Phenotype (%) [3, 9]: 92%
- Population Mitotic Cells (%) [3, 9]: 10% and 14%
- Population Normal (%) [3, 9]: 86% and 83%
- Population Pyknosed Nuclei (%) [3, 9]: 10%
- Population Tubulin-Different-Phenotype (%) [3, 9]: 96% and 94%
- Total Cell Count [3, 9]: 333 and 303
